Results from ChEMBL document CHEMBL1770063, “Synthesis and cytotoxic activity of benzo[a]acronycine and benzo[b]acronycine substituted on the A ring” (Eur J Med Chem, 2011).

Columns and labels:
[1] = Cytotoxicity against human KB-3-1 cells after 96 hrs by MTA assay; format: functional, cell-based; settings: KB 3-1, 96 h
Procedure, shortened: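 KB-3-1 cells grown in DMEM with 10% fetal calf serum, 2 mM L-glutamine, penicillin/streptomycin, 10 mM HEPES (pH 7.4). Exposed to nine serial drug dilutions in triplicate for 96 h (four doubling times); microculture tetrazolium read-out. IC50 is the concentration reducing optical density by 50% relative to untreated controls.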

L1210 = assay: Cytotoxicity against mouse L1210 cells after 48 hrs by MTA assay; format: functional, cell-based; settings: L1210, 48 h
Procedure, shortened: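 L1210 cells maintained in RPMI 1640 plus 10% fetal calf serum, 2 mM L-glutamine, penicillin/streptomycin and 10 mM HEPES (pH 7.4). Drug given at nine serial dilutions, triplicate, for 48 h (four doubling times), then tetrazolium microculture assay. IC50 is the concentration giving 50% lower optical density than untreated controls.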

COc1cc2c(c3c1c(=O)c1cc4ccccc4cc1n3C)C=CC(C)(C)O2 [BENZO[B]ACRONYCINE]
IC50 [1]: 3400 nM

COc1cc2c(c3c1c(=O)c1c4ccccc4ccc1n3C)C=CC(C)(C)O2 [BENZO[A]ACRONYCINE]
IC50 [1]: 8600 nM

COc1cc2c(c3c1c(=O)c1c4ccc(Br)cc4ccc1n3C)C=CC(C)(C)O2
IC50 [1]: 1300 nM | IC50 (L1210): 490 nM

COc1cc2c(c3c1c(=O)c1cc4cc(Br)ccc4cc1n3C)[C@H]1OC(=O)O[C@H]1C(C)(C)O2 (racemic)
IC50 [1]: 11 nM | IC50 (L1210): 34 nM

COc1cc2c(c3c1c(=O)c1c4ccc(Br)cc4ccc1n3C)[C@H]1OC(=O)O[C@H]1C(C)(C)O2 (racemic)
IC50 [1]: 15 nM | IC50 (L1210): 80 nM

COc1cc2c(c3c1c(=O)c1cc4cc(Br)ccc4cc1n3C)[C@@H](OC(C)=O)[C@@H](OC(C)=O)C(C)(C)O2 (racemic)
IC50 [1]: 115 nM | IC50 (L1210): 600 nM

COc1cc2c(c3c1c(=O)c1c4ccc(Br)cc4ccc1n3C)[C@@H](O)[C@@H](O)C(C)(C)O2 (racemic)
IC50 [1]: 5500 nM | IC50 (L1210): 7600 nM

CC1(C)C=Cc2c(cc(O)c3c(=O)c4c(ccc5cc(Br)ccc54)[nH]c23)O1
IC50 [1]: 1700 nM | IC50 (L1210): 3400 nM

COc1cc2c(c3c1c(=O)c1cc4cc(Br)ccc4cc1n3C)[C@@H](O)[C@@H](O)C(C)(C)O2 (racemic)
IC50 [1]: 36300 nM | IC50 (L1210): 225 nM

COc1cc2c(c3c1c(=O)c1cc4cc(Br)ccc4cc1n3C)C=CC(C)(C)O2
IC50 [1]: 9900 nM | IC50 (L1210): 2200 nM

COc1cc2c(c3c1c(=O)c1cc4ccccc4cc1n3C)[C@H]1OC(=O)O[C@H]1C(C)(C)O2 (racemic)
IC50 (L1210): 16 nM

COc1cc2c(c3c1c(=O)c1c4ccc(Br)cc4ccc1n3C)[C@@H](OC(C)=O)[C@@H](OC(C)=O)C(C)(C)O2 (racemic)
IC50 [1]: 40 nM | IC50 (L1210): 400 nM

COc1cc2c(c3c1c(=O)c1c4ccccc4ccc1n3C)[C@@H](OC(C)=O)[C@@H](OC(C)=O)C(C)(C)O2 (racemic)
IC50 [1]: 140 nM | IC50 (L1210): 730 nM

Cn1c2cc3ccc(Br)cc3cc2c(=O)c2c(O)cc3c(c21)C=CC(C)(C)O3
IC50 [1]: 14300 nM | IC50 (L1210): 645 nM

C=C1n2c3ccc4cc(Br)ccc4c3c(=O)c3c(O)cc(O)c(c32)C1(C)C
IC50 [1]: 2500 nM | IC50 (L1210): 7300 nM

COc1cc2c(c3c1c(=O)c1c4ccccc4ccc1n3C)[C@H]1OC(=O)O[C@H]1C(C)(C)O2 (racemic)
IC50 [1]: 15 nM | IC50 (L1210): 59 nM

COc1cc2c(c3c1c(=O)c1cc4ccccc4cc1n3C)[C@@H](OC(C)=O)[C@@H](OC(C)=O)C(C)(C)O2 (racemic)
IC50 [1]: 95 nM

C#CC(C)(C)Oc1cc(O)c2c(=O)c3c4ccc(Br)cc4ccc3n3c2c1C(C)(C)C3=C
IC50 [1]: 37100 nM | IC50 (L1210): 51100 nM
